Measured values reported in ChEMBL document CHEMBL4725354 (J Med Chem, 2020).

Legend:
[1] = Cytotoxicity against MDCK cells over expressing ABCC1 assessed as reduction in cell viability after 72 hrs by MTT assay; format: ADME, cell-based, Canis lupus familiaris, MDCK-II; details: dog, MDCK cells overexpressing ABCC1
In short: (§1)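 MTT viability assay. Compound dilutions in culture medium (3.2 to 1000 µM as prepared). About 2,000 cells per well, 72 h at 37 °C, 5% CO2. Culture medium set as 100% and 10% DMSO as 0% viability. MTT added for 1 h, formazan dissolved in DMSO, absorbance read at 570 nm with 690 nm background. GI50 from nonlinear regression of absorbance vs log concentration; at least three independent experiments, duplicates, mean ± SEM.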

[2] = tested on: ABCC1; assay: Therapeutic ratio of GI50 for Growth inhibition of MDCK2 cells over expressing human ABCC1 to IC50 for inhibition of human ABCC1 expressed in MDCK2 cells preincubated for 30 mins followed by calcein AM addition and measured every 60 secs for 60 mins by fluorescence assay; details: dog, MDCK2 cells overexpressing human ABCC1, probe calcein AM
[3] = tested on: MDCK-II; assay: Cytotoxicity against MDCK2 cells over expressing human ABCG2 at 10 uM assessed as reduction in cell viability after 72 hrs by MTT assay; format: ADME, cell-based, Canis lupus familiaris; details: dog
In short: (§2)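 Single-concentration screen at 10 µM in MDCK II BCRP and parental MDCK II cells. MTT assay, 72 h at 37 °C, 5% CO2. Viability referenced to culture medium (100%) and 10% DMSO (0%). Mean ± SEM of at least three independent experiments with duplicates.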

[4] = biological target: T1, Broad substrate specificity ATP-binding cassette transporter ABCG2 (Homo sapiens, UniProt Q9UNQ0); assay: Inhibition of human ABCG2 expressed in MDCK2 cells co-expressing GFP preincubated for 15 mins followed by pheophorbideA addition and measured after 2 hrs by flow cytometric analysis; format: cell-based, MDCK-II
T1 sequence (Q9UNQ0 whole entry): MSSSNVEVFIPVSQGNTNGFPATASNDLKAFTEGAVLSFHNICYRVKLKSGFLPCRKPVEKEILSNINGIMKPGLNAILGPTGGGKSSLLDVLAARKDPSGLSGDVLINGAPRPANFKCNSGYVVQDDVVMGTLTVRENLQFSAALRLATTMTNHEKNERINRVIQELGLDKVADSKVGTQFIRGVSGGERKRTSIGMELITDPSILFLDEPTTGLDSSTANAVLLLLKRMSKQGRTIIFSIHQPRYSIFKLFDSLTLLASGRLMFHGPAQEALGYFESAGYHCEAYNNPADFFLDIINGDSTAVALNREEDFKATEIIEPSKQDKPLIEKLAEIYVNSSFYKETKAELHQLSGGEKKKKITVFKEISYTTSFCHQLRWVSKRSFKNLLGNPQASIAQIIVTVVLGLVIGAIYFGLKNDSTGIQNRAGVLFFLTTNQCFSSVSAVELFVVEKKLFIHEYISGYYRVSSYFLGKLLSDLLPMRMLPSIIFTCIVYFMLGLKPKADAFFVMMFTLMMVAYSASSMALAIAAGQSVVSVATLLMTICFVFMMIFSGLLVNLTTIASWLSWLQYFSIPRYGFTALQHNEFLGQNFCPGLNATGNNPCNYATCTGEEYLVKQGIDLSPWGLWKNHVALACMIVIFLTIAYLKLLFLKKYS
In short: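 Pheophorbide A added to 0.5 µM final and incubated 2 h. Read by flow cytometry (ex 488, em 695/50 nm); GFP expression checked at 525/30 nm. IC50 from 3- or 4-parameter logistic fit.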

[5] = tested on: ABCB1; assay: Therapeutic ratio of GI50 for Growth inhibition of A2780/ADR cells over expressing human ABCB1 to IC50 for inhibition of human ABCB1 expressed in A2780/ADR cells preincubated for 30 mins followed by calcein AM addition and measured every 60 secs for 60 mins by fluorescence assay; details: A2780/ADR cells overexpressing human ABCB1, probe calcein AM
[6] = biological target: T2, ABCG2 (Homo sapiens, UniProt Q9UNQ0); assay: Inhibition of human ABCG2 expressed in MDCK2 cells co-expressing GFP preincubated for 15 mins followed by pheophorbideA addition and measured after 2 hrs by flow cytometric analysis relative to control; format: cell-based, MDCK-II; details: probe pheophorbide A, read-out: Imax
T2 sequence (Q9UNQ0 whole entry): T1 sequence (Q9UNQ0 whole entry)

[7] = tested on: ABCG2; assay: Therapeutic ratio of GI50 for growth inhibition of MDCK2 cells over expressing human ABCG2 to IC50 for inhibition of human ABCG2 expressed in MDCK2 cells co-expressing GFP; details: dog, MDCK2 cells overexpressing human ABCG2
[8] = biological target: ATP-dependent translocase ABCB1 (Homo sapiens, UniProt P08183); assay: Inhibition of human ABCB1 expressed in A2780/ADR cells preincubated for 30 mins followed by calcein AM addition and measured every 60 secs for 60 mins by fluorescence assay; format: cell-based
In short: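 ABCB1 in A2780/ADR cells (kept resistant by one passage in 1 µM doxorubicin every 10 passages). 30,000 cells per well in Krebs-HEPES buffer, preincubated 30 min at 37 °C with inhibitor. Calcein AM added from a 3.125 µM solution. Fluorescence (ex 485, em 520 nm) read every 60 s for 60 min. Initial linear slopes vs log concentration fitted to give IC50.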

[9] = Cytotoxicity against human A2780/ADR cells over expressing ABCB1 assessed as reduction in cell viability after 72 hrs by MTT assay; format: ADME, cell-based; details: A2780/ADR cells overexpressing ABCB1; in short: as §1
[10] = Cytotoxicity against MDCK2 cells assessed as reduction in cell viability after 72 hrs by MTT assay; format: cell-based, Canis lupus familiaris, MDCK-II; details: dog; in short: as §1
[11] = tested on: MDCK-II; assay: Cytotoxicity against MDCK2 cells assessed as reduction in cell viability at 10 uM after 72 hrs by MTT assay; format: cell-based, Canis lupus familiaris; details: dog; in short: as §2
[12] = Cytotoxicity against human A2780 cells assessed as reduction in cell viability after 72 hrs by MTT assay
[13] = Cytotoxicity against MDCK2 cells over expressing human ABCG2 assessed as reduction in cell viability after 72 hrs by MTT assay; format: ADME, cell-based, Canis lupus familiaris, MDCK-II; details: dog, MDCK2 cells overexpressing human ABCG2; in short: as §1
[14] = biological target: T1, Broad substrate specificity ATP-binding cassette transporter ABCG2; assay: Inhibition of ABCG2 in human MCF7/MX cells at 1 uM incubated for 2 hrs in presence of pheophorbide A by confocal laser scanning microscopic method; format: cell-based; details: mcf7x
In short: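 MCF-7/MX cells, 1×10^5 per dish, grown 48 h to 50-60% confluence, then switched to Krebs-HEPES buffer. Pheophorbide A (0.5 µM) applied with inhibitor (1 µM) for 2 h at 37 °C, 5% CO2. Confocal imaging at ex 405 nm, em 662-737 nm, stage at 37 °C; parental MCF-7 imaged for comparison.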

ATP-dependent translocase ABCB1, sequence (P08183 whole entry): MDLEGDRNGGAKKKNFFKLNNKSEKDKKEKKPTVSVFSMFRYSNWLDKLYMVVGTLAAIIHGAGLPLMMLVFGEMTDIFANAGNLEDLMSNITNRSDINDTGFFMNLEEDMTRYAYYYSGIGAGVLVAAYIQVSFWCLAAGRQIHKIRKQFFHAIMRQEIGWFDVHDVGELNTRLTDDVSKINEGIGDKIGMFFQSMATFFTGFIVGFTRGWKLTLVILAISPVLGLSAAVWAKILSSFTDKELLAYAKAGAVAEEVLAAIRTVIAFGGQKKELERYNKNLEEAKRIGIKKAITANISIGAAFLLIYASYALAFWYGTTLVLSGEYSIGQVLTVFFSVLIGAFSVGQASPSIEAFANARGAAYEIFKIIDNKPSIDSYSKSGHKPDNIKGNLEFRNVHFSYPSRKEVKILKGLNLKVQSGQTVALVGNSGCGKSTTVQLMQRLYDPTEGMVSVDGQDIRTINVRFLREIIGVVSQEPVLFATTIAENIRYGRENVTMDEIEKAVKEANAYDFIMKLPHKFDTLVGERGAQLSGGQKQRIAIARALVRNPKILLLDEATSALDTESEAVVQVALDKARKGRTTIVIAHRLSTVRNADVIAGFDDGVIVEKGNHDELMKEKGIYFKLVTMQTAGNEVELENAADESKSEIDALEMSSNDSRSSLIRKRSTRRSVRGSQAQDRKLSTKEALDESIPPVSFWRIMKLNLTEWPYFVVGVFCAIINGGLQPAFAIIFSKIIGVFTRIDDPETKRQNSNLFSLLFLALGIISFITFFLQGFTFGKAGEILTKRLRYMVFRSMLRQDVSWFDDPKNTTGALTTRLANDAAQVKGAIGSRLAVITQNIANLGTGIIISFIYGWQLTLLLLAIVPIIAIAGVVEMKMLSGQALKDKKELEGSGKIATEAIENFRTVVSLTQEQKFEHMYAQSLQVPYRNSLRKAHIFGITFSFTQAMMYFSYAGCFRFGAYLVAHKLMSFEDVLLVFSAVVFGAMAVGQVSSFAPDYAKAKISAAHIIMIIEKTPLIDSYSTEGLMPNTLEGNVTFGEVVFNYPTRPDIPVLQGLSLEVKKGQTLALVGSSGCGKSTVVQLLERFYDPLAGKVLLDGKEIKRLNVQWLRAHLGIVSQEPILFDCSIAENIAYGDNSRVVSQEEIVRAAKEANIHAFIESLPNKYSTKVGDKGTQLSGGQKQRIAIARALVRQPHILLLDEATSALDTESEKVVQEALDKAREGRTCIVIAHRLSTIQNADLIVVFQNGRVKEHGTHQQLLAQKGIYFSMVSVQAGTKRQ

Row | SMILES | GI50 at 72 h [1] | selectivity ratio [2] | Activity [3] | IC50 [4] | selectivity ratio [5] | Emax at 2 h [6] | selectivity ratio [7] | IC50 [8] | GI50 at 72 h [9] | GI50 at 72 h [10] | Activity [11] | GI50 at 72 h [12] | GI50 at 72 h [13] | inhibition (INH) [14]
1 | Cc1cc(Nc2ccc3ncccc3c2)nc(-c2ccccc2)n1 | 35.4 µM | 4.9 | Non-Toxic | 0.151 µM | 5.6 | 79% | 279 | 5.13 µM | 28.9 µM | 38.4 µM | Non-Toxic | 22.6 µM | 42.1 µM | 
2 | Cc1cc(Nc2ccc3nccnc3c2)nc(-c2ccccc2)n1 |  |  | Non-Toxic | 0.312 µM |  | 100% |  | 13.4 µM |  |  | Non-Toxic |  |  | Active
